Where a chain is given by its changes, count along the chain named.

Assay [1] has as its target T1, RGS17-RH (Homo sapiens, UniProt Q9UGC6).
T1 sequence (Q9UGC6 72-206): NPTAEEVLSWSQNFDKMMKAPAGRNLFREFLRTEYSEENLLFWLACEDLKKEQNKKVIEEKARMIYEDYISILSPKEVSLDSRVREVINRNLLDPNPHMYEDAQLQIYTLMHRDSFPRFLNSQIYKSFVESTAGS
The assay can be described thus: 1H-15N HSQC NMR fragment titration, chemical shift perturbation KD. Format: binding. The note with it: calculated from KD and number of heavy atoms. Put shortly: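 100 μM ¹⁵N-RGS17-RH was titrated with fragment from 100 μM up to its solubility limit (generally 2–10 mM) in phosphate buffer, pH 7.6, and ¹H-¹⁵N HSQC spectra were recorded. CSP was taken as the distance between control and treated peak centres. Per-residue KD came from a quadratic binding fit and was averaged over residues. LE = (−2.3039·R·T/HA)·log(KD).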

For the next assay, the target named is T2, RGS4-RH (Homo sapiens, UniProt P49798).
T2 sequence (P49798 51-179): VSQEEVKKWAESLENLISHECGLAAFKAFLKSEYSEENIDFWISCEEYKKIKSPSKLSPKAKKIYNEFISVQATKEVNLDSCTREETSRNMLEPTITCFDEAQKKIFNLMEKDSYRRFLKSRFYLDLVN
The assay can be described thus: 1H-15N HSQC NMR binding to RGS4-RH. The settings on record: 1H-15N HSQC with RGS4-RH. Put shortly: (§1)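 ¹⁵N-labelled RH domains (wild-type RGS4, or RGS17 with the C117S point mutation) were expressed in E. coli BL21-CodonPlus(DE3)-RIPL in M9 medium with 1 g/L ¹⁵NH₄Cl. The His₆ tag was removed with TEV protease, and protein was purified by Ni-IMAC and size exclusion. ¹H-¹⁵N HSQC spectra were recorded with fragment at 1 mM in 1% DMSO and overlaid on 1% DMSO control spectra.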

The next assay has as its target T3, RGS17-RH C117S (Homo sapiens, UniProt Q9UGC6, C117S).
T3 sequence (Q9UGC6 72-206 C117S): T1 sequence (Q9UGC6 72-206) with C46S
The assay is described as follows: 1H-15N HSQC NMR binding to RGS17-RH C117S mutant. The note with it: 1H-15N HSQC with RGS17-RH C117S mutant. Put shortly:
as §1

Assay [2] addresses T4, RGS17-RH GAP activity towards Gαi1 (R178M, A326S) (Homo sapiens, UniProt Q9UGC6).
T4 sequence (Q9UGC6 72-206): T1 sequence (Q9UGC6 72-206)
The assay is described as follows: Malachite green GAP activity assay. The assay is classed as biochemical. The settings on record: 1 mM fragment, 4.5 μM RGS17-RH. Put shortly: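 Free phosphate from GTP hydrolysis was detected colorimetrically with malachite green. Final concentrations were 300 μM GTP, 4.5 μM tag-free RGS17-RH and 1 mM fragment. Mean of n=3 independent experiments ± SEM.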

Assay [3] addresses T1, RGS17-RH. The assay is described as follows: Differential scanning fluorimetry. The note with it: 1 mM fragment, 10 μM RGS17-RH. The assay is classed as binding. Put shortly:
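10 μM RGS17-RH was incubated 30 min at ambient temperature with 1 mM fragment or DMSO control. 2X Sypro Orange was then added, and fluorescence was recorded from 20 to 80 °C. Tm was calculated from the melt curves. Mean of n=3 ± S.E.M.; one-way ANOVA with multiple comparisons.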
For orientation: Differential scanning fluorimetry follows unfolding on heating by fluorescence.

Assay [4] deals with T1, RGS17-RH. The assay is described as follows: DACM cysteine labeling of RGS17-RH after pre-incubation. The assay is classed as biochemical. The note with it: 10-fold molar excess compound (20 μM) over 2 μM RGS17-RH, 30 min pre-incubation. Put shortly: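 RGS17-RH, or buffer alone, was pre-incubated 30 min at ambient temperature with compound (final 2 μM protein, 20 μM compound; NEM as comparator). The buffer was 20 mM K₂HPO₄, 100 mM NaCl, 2 mM NaN₃, pH 7.6. DACM was then added, and fluorescence (ex 385/em 440 nm) was read for 1,000 s. Slopes were normalised to no-protein (0%) and protein without compound (100%). Mean of n=3 ± S.D.; one-way ANOVA.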

Regarding `Oc1ccc(Sc2ccc(O)cc2)cc1` [Fragment 4], the “L.E. (ligand efficiency)” value on RGS17-RH [1] is 0.31. Besides, on RGS4-RH, the “RGS4 Binding” value is reported as “Yes”. On RGS17-RH C117S, the “RGS C117S Binding” value is reported as “Yes”. Moreover, the “inhibition of RGS17-RH GAP activity” value in assay [2] (300 μM GTP) is on record as around 20%. The “effect on melting temperature of RGS17-RH (in words)” value on RGS17-RH [3] was “melting temperature could not be accurately determined”.
Consider `OCCCCn1cnc2cc(Cl)c(Cl)cc21` [Fragment 6], for which, at RGS17-RH [1], the “L.E. (ligand efficiency)” value is reported as 0.25. The “RGS4 Binding” value on RGS4-RH is given as “Yes”. Besides, the “RGS C117S Binding” value at RGS17-RH C117S is recorded as “Yes”. For the same compound, in assay [2] (one-way ANOVA), the “inhibition of RGS17-RH GAP activity (in words)” value is listed as “lack of appreciable RGS17-RH GAP inhibition”. The “effect on melting temperature of RGS17-RH (in words)” value on RGS17-RH [3] is reported as “not statistically significant”.
With `CCN1C(=O)C=CC1=O` [N-ethyl maleimide (NEM), N-ethyl maleimide, reference compound], the “DACM labeling of RGS17-RH after pre-incubation” value at RGS17-RH [4] is recorded as “decreased DACM labeling”.
On to `OCCCCCOc1ccc(Cl)cc1` [Fragment 7], for which the “L.E. (ligand efficiency)” value on RGS17-RH [1] is 0.25. At RGS4-RH, the “RGS4 Binding” value is reported as “Yes”. For the same compound, the “RGS C117S Binding” value at RGS17-RH C117S is reported as “Yes”.
Regarding `CSc1cc(-c2ccc(F)cc2)[nH]n1` [Fragment 5], the “L.E. (ligand efficiency)” value at RGS17-RH [1] is recorded as 0.23. For the same compound, the “RGS4 Binding” value at RGS4-RH (listed as 5) is reported as “No”; at RGS4-RH (listed as fragment 5), “did not bind”. The results for the “RGS C117S Binding” value at RGS17-RH C117S (listed as 5) and at RGS17-RH C117S (listed as fragment 5) were “No” and “did not bind”, respectively.
